Experimental data published in ChEMBL document CHEMBL5543163, “Druglike, 18F-labeled PET Tracers Targeting Fibroblast Activation Protein” (J Med Chem, 2024).
Each block holds one compound with its values, some of them ahead of it.

Tests used:
[1] = Octanol/water partition coefficient, logD of compound at 74 kBq incubated for 2 mins by gamma counter method; format: physicochemical
Outline: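 Octanol and PBS phases were mixed and vortexed for 2 min, then centrifuged at 3,000 rpm for 10 min. Aliquots of 0.5 mL from each phase were γ-counted and corrected for mass and density. LogD was taken as log10 of the octanol/PBS radioactivity ratio.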

[2] = Stability in PBS assessed as compound remaining at 185 kBq measured upto 60 mins by radio-HPLC analysis; format: physicochemical; conditions: read-out: Stability
Outline: (§1)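 Radiotracer was incubated at 37 °C for up to 60 min in PBS (0.01 M, pH 7.4) or in mouse plasma. Samples were deproteinized with an equal volume of cold ACN and centrifuged. The supernatant was analyzed by radio-HPLC with 30 s fractions γ-counted to give the intact fraction. Triplicates.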

[3] = Stability in CD1 mouse plasma assessed as compound remaining at 185 kBq measured upto 60 mins by radio-HPLC analysis; format: ADME, cell-free; conditions: read-out: Stability; outline: as §1
[4] = Stability in PBS assessed as drug degradation at 185 kBq measured upto 60 mins by radio-HPLC analysis; format: physicochemical; conditions: buffer, 1 h; outline: as §1
[5] = Stability in CD1 mouse plasma assessed as drug degradation at 185 kBq measured upto 60 mins by radio-HPLC analysis; format: ADME, cell-free; conditions: 1 h; outline: as §1
[6] = Stability in female nude mouse harboring null mutation of CD1 antigen complex assessed as drug degradation at 5.1 to 7.4 MBq, iv measured at 60 mins by radio-HPLC analysis; format: ADME, organism-based; conditions: 1 h, dose 5.1-7.4 MBq
Outline: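 Female CD1 nude mice received 5.1–7.4 MBq i.v. EDTA blood collected at 15, 30 and 60 min p.i. (n=3 per time point) was centrifuged to plasma, deproteinized with cold ACN and centrifuged. The supernatant was analyzed by radio-HPLC with 30 s fractions γ-counted to give the percent intact tracer.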

[7] = Drug uptake in liver of female nude mouse harboring null mutation of CD1 antigen complex at 5.1 to 7.4 MBq, iv measured after 15 to 60 mins by gamma counter analysis; format: ADME, organism-based; conditions: in vivo, dose lower 5.1 MBq, time lower 15 min, dose upper 7.4 MBq, time upper 60 min
Outline: (§2)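 Female CD1 nude mice, 6–8 weeks old (20–25 g), received the radiotracer through the lateral tail vein. At 15, 30 and 60 min p.i. (n = 3 per time point) blood was drawn by cardiac puncture and the animals were euthanized. Organs were excised, weighed and γ-counted. Uptake is expressed as %ID/g.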

[8] = Drug uptake in intestine of female nude mouse harboring null mutation of CD1 antigen complex at 5.1 to 7.4 MBq, iv measured after 15 to 60 mins by gamma counter analysis; format: ADME, organism-based; conditions: in vivo, dose lower 5.1 MBq, time lower 15 min, dose upper 7.4 MBq, time upper 60 min; outline: as §2
[9] = Drug uptake in kidney of female nude mouse harboring null mutation of CD1 antigen complex assessed as increase in renal excretion at 5.1 to 7.4 MBq, iv measured after 15 to 60 mins by gamma counter analysis; format: ADME, organism-based; conditions: in vivo, dose lower 5.1 MBq, time lower 15 min, dose upper 7.4 MBq, time upper 60 min; outline: as §2
[10] = Drug uptake in urinary bladder of female nude mouse harboring null mutation of CD1 antigen complex assessed as increase in renal excretion at 5.1 to 7.4 MBq, iv measured after 15 to 60 mins by gamma counter analysis; format: ADME, organism-based; conditions: in vivo, dose lower 5.1 MBq, time lower 15 min, dose upper 7.4 MBq, time upper 60 min; outline: as §2
[11] = Drug uptake in tumor of female nude mouse harboring null mutation of CD1 antigen complex xenografted with human U-87 MG cells at 5 to 7.4 MBq, iv measured at 60 mins by PET/CT analysis; format: ADME, organism-based, Neoplasm; conditions: in vivo, 1 h, dose 5-7.4 MBq
Outline: (§3)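 U-87MG xenografts (5×10^6 cells, subcutaneous flank) were grown in female CD1 nude mice to about 200 mm3. Dynamic whole-body PET over 60 min p.i. was followed by CT. Images were reconstructed with OSEM 3D and expressed as %ID/mL to give time-activity curves. For blocking, the FAP inhibitor (5 mg/kg) was given via the tail vein 30 min before the tracer; n=4.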

[12] = Drug uptake in tumor of female nude mouse harboring null mutation of CD1 antigen complex xenografted with human U-87 MG cells at 5 to 7.4 MBq, iv pretreated with (S)-N-(2-(2-cyano-4,4-difluoropyrrolidin-1-yl)-2-oxoethyl)quinoline-4-carboxamide for 30 mins followed by radioligand addition and measured measured after 60 mins by PET/CT analysis; format: ADME, organism-based, Neoplasm; conditions: in vivo, 1 h, dose 5-7.4 MBq; outline: as §3
[13] = Drug uptake in skull of female nude mouse harboring null mutation of CD1 antigen complex xenografted with human U-87 MG cells at 5 to 7.4 MBq, iv measured after 60 mins by gamma counter analysis; format: ADME, organism-based; conditions: in vivo, 1 h, dose 5-7.4 MBq
[14] = Ratio of drug level in tumor to muscle of female nude mouse harboring null mutation of CD1 antigen complex xenografted with human U-87 MG cells at 5 to 7.4 MBq, iv measured at 60 mins postinjection by gamma counter analysis; format: ADME, organism-based; conditions: in vivo, 1 h, dose 5-7.4 MBq
Outline: (§4)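 Subcutaneous U-87MG xenografts (5×10^6 cells in DPBS, hind flank) were grown in female CD1 nude mice to about 200 mm3. After tail-vein radiotracer injection and a 60 min dynamic PET scan, tissues were harvested at 60 min p.i. and γ-counted (%ID/g). Tumor-to-tissue ratios are means ± SD of individual ratios, n=4 per tracer.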

[15] = Ratio of drug level in tumor to blood of female nude mouse harboring null mutation of CD1 antigen complex xenografted with human U-87 MG cells at 5 to 7.4 MBq, iv measured at 60 mins postinjection by gamma counter analysis; format: ADME, organism-based; conditions: tumour, 1 h, dose 5-7.4 MBq; outline: as §4
[16] = Ratio of drug level in tumor to small intestine of female nude mouse harboring null mutation of CD1 antigen complex xenografted with human U-87 MG cells at 5 to 7.4 MBq, iv measured at 60 mins postinjection by gamma counter analysis; format: ADME, organism-based; conditions: in vivo, 1 h, dose 5-7.4 MBq; outline: as §4
[17] = Ratio of drug level in tumor to liver of female nude mouse harboring null mutation of CD1 antigen complex xenografted with human U-87 MG cells at 5 to 7.4 MBq, iv measured at 60 mins postinjection by gamma counter analysis; format: ADME, organism-based; conditions: in vivo, 1 h, dose 5-7.4 MBq; outline: as §4
[18] = Drug uptake in tumor of female nude mouse harboring null mutation of CD1 antigen complex xenografted with FAP-negative human HT-29 cells at 5 to 7.4 MBq, iv measured at 60 mins by PET/CT analysis; format: ADME, organism-based, Neoplasm; conditions: in vivo, 1 h, dose 5-7.4 MBq
Outline: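 HT29 xenografts (10×10^6 cells, subcutaneous hind flank) were grown in female CD1 nude mice to about 200 mm3. After tail-vein injection of the tracer, dynamic PET over 60 min was followed by CT. Images were reconstructed with OSEM 3D and tumor uptake was expressed as %ID/mL from time-activity curves, n=4.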

[19] = Drug uptake in tumor of female nude mouse harboring null mutation of CD1 antigen complex xenografted with FAP-negative human HT-29 cells at 5 to 7.4 MBq, iv measured after 60 mins by autoradiography; format: ADME, organism-based, Neoplasm; conditions: in vivo, 1 h, dose 5-7.4 MBq
Outline: (§5)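 Right after imaging and γ-counting, tumors from HT29 or U-87MG xenografts were snap-frozen and embedded in OCT. Sections of 100 µm were exposed overnight to phosphor screens. Non-blocked tumors were compared with tumors from mice pre-injected with the FAP inhibitor.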

[20] = Drug uptake in tumor of female nude mouse harboring null mutation of CD1 antigen complex xenografted with human U-87 MG cells at 5 to 7.4 MBq, iv measured after 60 mins by autoradiography; format: ADME, organism-based, Neoplasm; conditions: in vivo, 1 h, dose 5-7.4 MBq; outline: as §5
[21] = Drug uptake in tumor of female nude mouse harboring null mutation of CD1 antigen complex xenografted with human U-87 MG cells with increased FAP positive tumor area at 5 to 7.4 MBq, iv measured after 60 mins by immunohistochemistry analysis; format: ADME, organism-based, Neoplasm; conditions: in vivo, 1 h, dose 5-7.4 MBq
[22] = Drug uptake in tumor of female nude mouse harboring null mutation of CD1 antigen complex xenografted with human HT-29 cells with decreased FAP positive tumor area at 5 to 7.4 MBq, iv measured after 60 mins by immunohistochemistry analysis; format: ADME, organism-based, Neoplasm; conditions: in vivo, 1 h, dose 5-7.4 MBq
[23] = Drug uptake in bone structures of female nude mouse harboring null mutation of CD1 antigen complex xenografted with human U-87 MG cells at 5 to 7.4 MBq, iv measured after 60 mins by gamma counter analysis; format: ADME, organism-based, Bone element; conditions: in vivo, 1 h, dose 5-7.4 MBq
Dipeptidyl peptidase 8 = Dipeptidyl peptidase 8 (Homo sapiens, UniProt Q6V1X1); assay: Inhibition of DPP8 (unknown origin)
Dipeptidyl peptidase 8, sequence (Q6V1X1 whole entry): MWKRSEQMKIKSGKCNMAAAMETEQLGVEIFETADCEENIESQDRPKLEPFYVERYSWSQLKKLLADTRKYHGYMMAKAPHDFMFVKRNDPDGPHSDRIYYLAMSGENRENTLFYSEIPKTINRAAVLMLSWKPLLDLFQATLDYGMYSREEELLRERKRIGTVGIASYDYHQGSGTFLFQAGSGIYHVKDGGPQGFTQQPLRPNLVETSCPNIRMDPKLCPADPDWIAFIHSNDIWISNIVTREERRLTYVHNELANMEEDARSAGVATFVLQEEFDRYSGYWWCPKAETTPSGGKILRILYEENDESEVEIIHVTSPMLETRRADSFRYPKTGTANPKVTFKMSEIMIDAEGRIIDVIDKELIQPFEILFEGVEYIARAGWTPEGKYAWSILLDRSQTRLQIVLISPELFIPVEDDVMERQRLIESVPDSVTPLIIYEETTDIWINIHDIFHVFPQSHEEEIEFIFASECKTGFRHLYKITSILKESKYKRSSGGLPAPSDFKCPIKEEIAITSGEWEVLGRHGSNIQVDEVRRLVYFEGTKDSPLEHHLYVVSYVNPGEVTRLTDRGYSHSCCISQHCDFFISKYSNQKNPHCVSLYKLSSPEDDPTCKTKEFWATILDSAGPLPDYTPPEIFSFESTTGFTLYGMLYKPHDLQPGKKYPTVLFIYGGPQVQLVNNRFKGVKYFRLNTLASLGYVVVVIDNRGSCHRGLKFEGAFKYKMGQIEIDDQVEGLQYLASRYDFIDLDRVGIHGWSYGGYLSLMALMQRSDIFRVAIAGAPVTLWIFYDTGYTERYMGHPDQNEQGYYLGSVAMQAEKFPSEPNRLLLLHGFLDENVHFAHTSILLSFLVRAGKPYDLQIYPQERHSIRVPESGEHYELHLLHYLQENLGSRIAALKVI

- logD at 2 min [1]: 0.77
- remaining at 1 h, 185 kBq [2]: > 70%
- remaining at 1 h, 185 kBq [3]: > 70%
- Stability [4]: Stable
- Stability [5]: Stable
- Stability [6]: Unstable
- Drug uptake [7]: Active
- Drug uptake [8]: Active
- Drug uptake [9]: Active
- Drug uptake [10]: Active
- Drug uptake [11]: < 3 %ID/ml
- Drug uptake [12]: Not Active
- Drug uptake [13]: Active
- Ratio [14]: 6.48
- Ratio [15]: 5.01
- Ratio [16]: 0.22
- Ratio [17]: 1.64
- Drug uptake [18]: 1.86 %ID/ml
- Drug uptake [19]: Active
- Drug uptake [20]: Active
- Drug uptake [21]: Active
- Drug uptake [22]: Not Active
- Drug uptake [23]: Active
Compound: COC(C[18F])COc1ccc2nccc(C(=O)NCC(=O)N3CC(F)(F)C[C@H]3C#N)c2c1 (some centres undefined)

- IC50 (Dipeptidyl peptidase 8): 4.7 µM
Compound: N#C[C@@H]1CC(F)(F)CN1C(=O)CNC(=O)c1ccnc2ccccc12
